Results taken from ChEMBL document CHEMBL1125887, “Nucleosides and nucleotides. 94. Radical deoxygenation of tert-alcohols in 1-(2-C-alkylpentofuranosyl) pyrimidines: synthesis of (2'S)-2'-deoxy-2'-C-methylcytidine, an antileukemic nucleoside” (J Med Chem, 1991).
Values after ≈ are worked out from the molar mass of the structure shown.

How the values were obtained:
[1] = system: L1210; test: Concentration required for 50% inhibition of cell growth of L1210 leukemic cell lines in mouse.; format: functional, cell-based
Outline: (§1)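 MTT growth assay: each tumor cell line seeded at 1 × 10^4 cells/well and incubated with or without test compound for 72 h. MTT was then added and OD at 570 nm was read. % inhibition = [1 − OD(sample well)/OD(control well)] × 100. IC50 is the concentration in μg/mL giving 50% inhibition of cell growth.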

[2] = system: KATO III stomach cancer cell line; test: Concentration required for 50% inhibition of human […] carcinoma KATO III solid cell lines.; format: functional, cell-based; outline: as §1
[3] = system: PC-14; test: Concentration required for 50% inhibition of human lung squamous cell carcinoma PC14 solid cell lines.; format: functional, cell-based; outline: as §1
[4] = system: CCRF-CEM; test: Concentration required for 50% inhibition of cell growth of CCRF CEM leukemic cell lines in human.; format: functional, cell-based; outline: as §1
[5] = system: U-937; test: Concentration required for 50% inhibition of cell growth of U937 leukemic cell lines in human.; format: functional, cell-based; outline: as §1
[6] = system: T-24; test: Concentration required for 50% inhibition of human bladder transitional-cell carcinoma T24 solid cell lines.
[7] = system: K562; test: Concentration required for 50% inhibition of cell growth of K562 leukemic cell lines in human.; format: functional, cell-based
Outline: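 Tumour cells seeded at 1 × 10^4/well were grown with or without test compound for 72 h. MTT was then added and OD at 570 nm read. % inhibition = [1 − OD(sample)/OD(control)] × 100. IC50 is the concentration in μg/mL giving 50% growth inhibition.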

[8] = system: HL-60; test: Concentration required for 50% inhibition of cell growth of HL60 leukemic cell lines in human.; format: functional, cell-based; outline: as §1
[9] = system: PC10; test: Concentration required for 50% inhibition of human lung squamous cell carcinoma PC10 solid cell lines.; format: functional, cell-based; outline: as §1
[10] = system: SW480; test: Concentration required for 50% inhibition of human […] carcinoma SW 480 solid cell lines.; format: functional, cell-based; outline: as §1
[11] = system: TE-2; test: Concentration required for 50% inhibition of human […] squamous cell carcinoma TE2 solid cell lines.; format: functional, cell-based; outline: as §1
[12] = system: MOLT-4; test: Concentration required for 50% inhibition of cell growth of MOLT-4 leukemic cell lines in human.; format: functional, cell-based; outline: as §1

`C[C@@H]1[C@H](O)[C@@H](CO)O[C@H]1n1ccc(N)nc1=O` gave an IC50 [1] of 40 µg/mL (≈ 166 µM).

With `C[C@H]1[C@H](O)[C@@H](CO)O[C@H]1n1ccc(N)nc1=O` the IC50 [2] was over 100 µg/mL, the IC50 [1] was 0.26 µg/mL (≈ 1.08 µM) and the IC50 [3] was over 100 µg/mL. For the same compound, the IC50 [4] was 0.15 µg/mL (≈ 0.622 µM), the IC50 [5] was 0.38 µg/mL (≈ 1.58 µM) and the IC50 [6] was 1.1 µg/mL (≈ 4.56 µM). For the same compound, the IC50 [7] was 2.2 µg/mL (≈ 9.12 µM), the IC50 [8] was 0.65 µg/mL (≈ 2.69 µM) and the IC50 [9] was 81.8 µg/mL (≈ 339 µM). It also gave an IC50 [10] of over 100 µg/mL, an IC50 [11] of over 100 µg/mL and an IC50 [12] of 0.032 µg/mL (≈ 0.133 µM).

With `C[C@]1(O)[C@H](O)[C@@H](CO)O[C@H]1n1ccc(N)nc1=O` the IC50 [1] was over 100 µg/mL.

`C[C@@]1(O)[C@H](O)[C@@H](CO)O[C@H]1n1ccc(N)nc1=O` gave an IC50 [1] of 12 µg/mL (≈ 46.6 µM).

Compound `Cc1cn([C@@H]2O[C@H](CO)C(O)[C@H]2C)c(=O)[nH]c1=O` (some centres not stated) has an IC50 [1] of 32 µg/mL (≈ 125 µM).

For `CC[C@@H]1C(O)[C@@H](CO)O[C@H]1n1ccc(N)nc1=O` (some centres not stated), the IC50 [1] was over 100 µg/mL.

In the case of `Nc1ccn([C@@H]2O[C@H](CO)[C@@H](O)[C@@H]2O)c(=O)n1` [CYTARABINE], the IC50 [2] is reported as over 100 µg/mL, the IC50 [3] is reported as over 100 µg/mL and the IC50 [5] is reported as 0.31 µg/mL (≈ 1.27 µM). The IC50 [6] was over 100 µg/mL, the IC50 [8] was over 0.1 µg/mL and the IC50 [9] was over 100 µg/mL. For the same compound, the IC50 [10] was over 100 µg/mL and the IC50 [11] was over 100 µg/mL.

For `O=c1[nH]cc(F)c(=O)[nH]1` [FLUOROURACIL], the IC50 [7] was 3.8 µg/mL (≈ 29.2 µM) and the IC50 [9] was over 100 µg/mL.
